Key:
[1] = molecular target: Voltage-gated inwardly rectifying potassium channel KCNH2 (Homo sapiens, UniProt Q12809); assay: Binding affinity to human ERG
Cytochrome P450 3A4 [2] = molecular target: T1, Cytochrome P450 3A4 (Homo sapiens, UniProt P08684); assay: Inhibition of human CYP3A4 in human liver microsomes assessed as formation of 6beta-hydroxy-testosterone using testosterone as substrate by high throughput mass spectrometry preincubated for 30 mins in presence of NADPH; type: ADME, Microsome
CYP3A4 = CYP3A4 (Homo sapiens, UniProt P08684); assay: Ratio of IC50 for human CYP3A4 in absence of NADPH to IC50 for human CYP3A4 preincubated for 30 mins in presence of NADPH; settings: read-out: Ratio IC50
Renin [3] = molecular target: T2, Renin (Homo sapiens, UniProt P00797); assay: Inhibition of human recombinant renin in human citreated-plasma
T2 sequence (P00797 whole entry): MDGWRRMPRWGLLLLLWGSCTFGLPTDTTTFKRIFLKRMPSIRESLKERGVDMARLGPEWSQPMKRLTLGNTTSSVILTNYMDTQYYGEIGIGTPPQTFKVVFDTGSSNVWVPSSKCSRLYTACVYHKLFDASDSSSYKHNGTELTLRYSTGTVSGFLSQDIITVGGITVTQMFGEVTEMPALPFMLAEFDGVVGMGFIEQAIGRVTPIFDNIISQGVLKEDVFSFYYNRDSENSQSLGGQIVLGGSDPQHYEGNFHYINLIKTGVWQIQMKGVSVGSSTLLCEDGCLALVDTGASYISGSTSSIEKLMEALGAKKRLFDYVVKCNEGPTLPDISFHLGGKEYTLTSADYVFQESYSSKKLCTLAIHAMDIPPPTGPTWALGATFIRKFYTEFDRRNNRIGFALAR

Cytochrome P450 3A4 [4] = molecular target: T1, Cytochrome P450 3A4; assay: Inhibition of human CYP3A4 in human liver microsomes assessed as formation of 6beta-hydroxy-testosterone using testosterone as substrate by high throughput mass spectrometry in absence of NADPH; type: ADME, Microsome
Renin [5] = molecular target: T2, Renin; assay: Inhibition of human recombinant renin in PBS buffer using tetradecapeptide at pH 7.4
[6] = AUC (0 to 24 hrs) in Sprague-Dawley rat at 30 mg/kg, po in 60% PEG 200 at PH 2.5; type: ADME, organism-based; set-up: time < 24 hr, dose 30 mg/kg, route oral; settings: plasma
[7] = AUC (0 to 24 hrs) in Sprague-Dawley rat at 30 mg/kg, po in lyposin 2; type: ADME, organism-based; set-up: time < 24 hr, dose 30 mg/kg, route oral; settings: plasma
[8] = AUC (0 to 24 hrs) in Sprague-Dawley rat at 30 mg/kg, po in peanut oil; type: ADME, organism-based; set-up: time < 24 hr, dose 30 mg/kg, route oral; settings: plasma
[9] = Oral bioavailability in Sprague-Dawley rat at 30 mg/kg in peanut oil; type: ADME, organism-based; settings: in vivo
[10] = AUC (0 to 24 hrs) in Sprague-Dawley rat at 30 mg/kg, po as 0.5% methocel suspension; type: ADME, organism-based; set-up: time < 24 hr, dose 30 mg/kg, route oral; settings: plasma
[11] = Clearance in Sprague-Dawley rat at 30 mg/kg, po in 0.5% methocel and 3 to 5 mg/kg, iv in 60% PEG 200; settings: in vivo
[12] = Oral bioavailability in Sprague-Dawley rat at 30 mg/kg in lyposin 2; type: ADME, organism-based; settings: in vivo
[13] = AUC (0 to 24 hrs) in Sprague-Dawley rat at 30 mg/kg, po in Na salt in 0.5% methocel; type: ADME, organism-based; set-up: time < 24 hr, dose 30 mg/kg, route oral; settings: plasma
[14] = Bioavailability in Sprague-Dawley rat at 20 mg/kg, intra-duodenum in 5% dextrose; type: ADME, organism-based; settings: in vivo
Procedure, shortened: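 Rats were dosed directly into the duodenum at 20 mg/kg in 5% dextrose, 1 mL/kg. Bioavailability was calculated for the parent carboxylic acid.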

[15] = AUC (0 to 24 hrs) in Sprague-Dawley rat at 30 mg/kg, po in Ca salt in 0.5% methocel; type: ADME, organism-based; set-up: time < 24 hr, dose 30 mg/kg, route oral; settings: plasma
[16] = Oral bioavailability in Sprague-Dawley rat at 30 mg/kg in 60% PEG 200; type: ADME, organism-based; settings: in vivo
[17] = Oral bioavailability in Sprague-Dawley rat at 30 mg/kg in Na salt in 0.5% methocel; type: ADME, organism-based; settings: in vivo
[18] = AUC (0 to 24 hrs) in Sprague-Dawley rat at 30 mg/kg, po in 60% PEG 200; type: ADME, organism-based; set-up: time < 24 hr, dose 30 mg/kg, route oral; settings: plasma
[19] = Oral bioavailability in Sprague-Dawley rat at 30 mg/kg as 0.5% methocel suspension; type: ADME, organism-based; settings: in vivo
[20] = Oral bioavailability in Sprague-Dawley rat at 30 mg/kg in 60% PEG 200 at PH 2.5; type: ADME, organism-based; settings: in vivo
[21] = Oral bioavailability in Sprague-Dawley rat at 30 mg/kg in Ca salt in 0.5% methocel; type: ADME, organism-based; settings: in vivo
Blood [22] = assay: Metabolic stability in Sprague-Dawley rat whole blood assessed as conversion to (1R,2R)-2-((3-(((3R,4S)-N-cyclopropyl-4-(4-(2-(2,6-dichloro-4-methylphenoxy)ethoxy)phenyl)piperidine-3-carboxamido)methyl)-5-(3-methoxypropyl)phenoxy)methyl)cyclopropanecarboxylic acid after 20 mins; type: ADME, tissue-based
Procedure, shortened: (§1)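 Prodrugs were incubated for 20 min in rat or human whole blood, or in rat or human liver S9 fraction (n = 2). The read-out was % conversion to the parent carboxylic acid.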

Blood [23] = assay: Metabolic stability in human whole blood assessed as conversion to (1R,2R)-2-((3-(((3R,4S)-N-cyclopropyl-4-(4-(2-(2,6-dichloro-4-methylphenoxy)ethoxy)phenyl)piperidine-3-carboxamido)methyl)-5-(3-methoxypropyl)phenoxy)methyl)cyclopropanecarboxylic acid after 20 mins; type: ADME, tissue-based; procedure, shortened: as §1
Liver [24] = assay: Metabolic stability in Sprague-Dawley rat liver S9 fraction assessed as conversion to (1R,2R)-2-((3-(((3R,4S)-N-cyclopropyl-4-(4-(2-(2,6-dichloro-4-methylphenoxy)ethoxy)phenyl)piperidine-3-carboxamido)methyl)-5-(3-methoxypropyl)phenoxy)methyl)cyclopropanecarboxylic acid after 20 mins; type: ADME, subcellular; settings: s9, 20 min; procedure, shortened: as §1
Liver [25] = assay: Metabolic stability in human liver S9 fraction assessed as conversion to (1R,2R)-2-((3-(((3R,4S)-N-cyclopropyl-4-(4-(2-(2,6-dichloro-4-methylphenoxy)ethoxy)phenyl)piperidine-3-carboxamido)methyl)-5-(3-methoxypropyl)phenoxy)methyl)cyclopropanecarboxylic acid after 20 mins; type: ADME, subcellular; settings: s9, 20 min; procedure, shortened: as §1

Sequence of Voltage-gated inwardly rectifying potassium channel KCNH2 (Q12809 whole entry): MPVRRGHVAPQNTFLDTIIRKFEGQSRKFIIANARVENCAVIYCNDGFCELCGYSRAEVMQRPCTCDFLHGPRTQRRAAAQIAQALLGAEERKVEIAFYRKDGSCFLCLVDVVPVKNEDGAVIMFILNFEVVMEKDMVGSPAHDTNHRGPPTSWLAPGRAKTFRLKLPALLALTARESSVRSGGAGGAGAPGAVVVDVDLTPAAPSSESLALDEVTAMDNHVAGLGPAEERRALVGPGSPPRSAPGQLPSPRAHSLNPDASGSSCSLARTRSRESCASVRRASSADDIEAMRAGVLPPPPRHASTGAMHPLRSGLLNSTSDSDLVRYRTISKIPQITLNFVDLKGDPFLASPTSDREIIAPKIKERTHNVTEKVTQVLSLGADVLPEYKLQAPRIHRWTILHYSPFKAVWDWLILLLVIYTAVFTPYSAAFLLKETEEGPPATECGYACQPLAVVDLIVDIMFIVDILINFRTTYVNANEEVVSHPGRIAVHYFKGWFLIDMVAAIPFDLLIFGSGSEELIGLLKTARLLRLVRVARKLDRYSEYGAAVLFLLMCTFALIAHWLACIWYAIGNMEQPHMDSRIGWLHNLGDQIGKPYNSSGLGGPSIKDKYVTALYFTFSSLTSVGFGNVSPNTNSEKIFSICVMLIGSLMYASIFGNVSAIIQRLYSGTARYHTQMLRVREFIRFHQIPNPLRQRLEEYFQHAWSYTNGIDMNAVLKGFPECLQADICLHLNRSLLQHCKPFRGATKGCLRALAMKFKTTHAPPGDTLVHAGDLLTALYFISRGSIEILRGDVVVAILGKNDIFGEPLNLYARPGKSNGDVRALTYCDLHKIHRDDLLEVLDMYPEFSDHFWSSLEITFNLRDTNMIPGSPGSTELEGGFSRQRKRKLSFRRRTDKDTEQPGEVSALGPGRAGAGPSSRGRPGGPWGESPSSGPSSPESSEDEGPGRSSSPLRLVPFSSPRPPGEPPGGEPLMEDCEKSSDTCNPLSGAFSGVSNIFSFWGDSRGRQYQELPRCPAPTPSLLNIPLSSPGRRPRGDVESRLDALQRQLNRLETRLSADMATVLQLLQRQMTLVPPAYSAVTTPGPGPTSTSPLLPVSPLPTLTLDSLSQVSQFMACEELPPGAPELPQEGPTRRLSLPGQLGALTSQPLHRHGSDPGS
T1 sequence (P08684 whole entry): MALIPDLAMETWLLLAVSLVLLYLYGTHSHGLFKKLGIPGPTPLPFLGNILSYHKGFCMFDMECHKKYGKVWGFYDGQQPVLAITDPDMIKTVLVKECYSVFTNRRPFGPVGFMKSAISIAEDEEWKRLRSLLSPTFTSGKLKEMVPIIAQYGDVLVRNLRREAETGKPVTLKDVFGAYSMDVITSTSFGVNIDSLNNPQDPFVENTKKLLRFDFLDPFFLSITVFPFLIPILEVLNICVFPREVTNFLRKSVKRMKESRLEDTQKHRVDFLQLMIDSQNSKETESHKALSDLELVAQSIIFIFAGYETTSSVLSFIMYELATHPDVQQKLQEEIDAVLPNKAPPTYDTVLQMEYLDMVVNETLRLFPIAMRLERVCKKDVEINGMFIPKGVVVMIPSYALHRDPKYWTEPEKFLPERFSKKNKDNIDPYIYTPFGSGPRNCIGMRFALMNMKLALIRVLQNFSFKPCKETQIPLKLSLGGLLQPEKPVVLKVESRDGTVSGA
Sequence of CYP3A4 (P08684 whole entry): as above

IC50 (Cytochrome P450 3A4 [2]) [nM]	IC50 (Renin [3]) [nM]	IC50 (Cytochrome P450 3A4 [4]) [nM]	IC50 (Renin [5]) [nM]	AUC(0-t) at 24 h [10] [µM·h]	Activity (Blood [22]) [%]	Activity (Blood [23]) [%]	Activity (Liver [24]) [%]	Structure (SMILES)	Ki [1] [nM]	further results
1400	10.9	19600	0.028	–	–	–	–	COCCCc1cc(CN(C(=O)[C@H]2CNCC[C@@H]2c2ccc(OCCOc3c(Cl)cc(C)cc3Cl)cc2)C2CC2)cc(OCC2(CC#N)CC2)c1	60	IC50 shift (CYP3A4): 14.1
2400	–	21600	–	–	–	–	–	COCCCc1cc(CN(C(=O)[C@H]2CNCC[C@@H]2c2ccc(OCCOc3c(Cl)cc(C)cc3Cl)cc2)C2CC2)cc(OCCOC)c1	80	–
1400	–	22700	–	–	–	–	–	COCCCc1cc(CN(C(=O)[C@H]2CNCC[C@@H]2c2ccc(OCCOc3c(Cl)cc(C)cc3Cl)cc2)C2CC2)cc(OCCN(C)C)c1	180	–
–	2.9	–	0.028	–	–	–	–	COCCCc1cc(CN(C(=O)[C@H]2CNCC[C@@H]2c2ccc(OCCOc3c(Cl)cc(C)cc3Cl)cc2)C2CC2)cc(OCCCNS(C)(=O)=O)c1	80	–
2400	3.3	6300	0.022	–	–	–	–	CCNC(=O)NCCCOc1cc(CCCOC)cc(CN(C(=O)[C@H]2CNCC[C@@H]2c2ccc(OCCOc3c(Cl)cc(C)cc3Cl)cc2)C2CC2)c1	150	IC50 shift (CYP3A4): 2.6
5600	–	> 50000	–	–	–	–	–	COCCCc1cc(CN(C(=O)[C@H]2CNCC[C@@H]2c2ccc(OCCOc3c(Cl)cc(C)cc3Cl)cc2)C2CC2)cc(OCC(C)(C)O)c1	130	–
> 50000	1.1	> 50000	0.027	0.1	–	–	–	COCCCc1cc(CN(C(=O)[C@H]2CNCC[C@@H]2c2ccc(OCCOc3c(Cl)cc(C)cc3Cl)cc2)C2CC2)cc(OC[C@H]2C[C@@H]2C(=O)O)c1	1070	AUC(0-t) at 24 h [6]: 0.1 µM·h; AUC(0-t) at 24 h [7]: 0.03 µM·h; AUC(0-t) at 24 h [8]: 0.1 µM·h; bioavailability [9]: 1%; clearance [11]: 60 mL/min/kg; bioavailability [12]: 0%; AUC(0-t) at 24 h [13]: 0.1 µM·h; bioavailability [14]: 0%; AUC(0-t) at 24 h [15]: 0.3 µM·h; bioavailability [16]: 4%; bioavailability [17]: 1%; AUC(0-t) at 24 h [18]: 0.5 µM·h; bioavailability [19]: 1%; bioavailability [20]: 1%; bioavailability [21]: 0%
–	–	–	–	3.5	100	1	66	COCCCc1cc(CN(C(=O)[C@H]2CNCC[C@@H]2c2ccc(OCCOc3c(Cl)cc(C)cc3Cl)cc2)C2CC2)cc(OC[C@H]2C[C@@H]2C(=O)OCC(=O)N(C)C)c1	200	–
–	–	–	–	–	100	38	81	CCOC(=O)OC(C)OC(=O)[C@H]1C[C@@H]1COc1cc(CCCOC)cc(CN(C(=O)[C@H]2CNCC[C@@H]2c2ccc(OCCOc3c(Cl)cc(C)cc3Cl)cc2)C2CC2)c1 (stereo not given in full)	–	Activity (Liver [25]): 90%
–	–	–	–	0.2	100	56	83	COCCCc1cc(CN(C(=O)[C@H]2CNCC[C@@H]2c2ccc(OCCOc3c(Cl)cc(C)cc3Cl)cc2)C2CC2)cc(OC[C@H]2C[C@@H]2C(=O)OCOC(=O)C(C)(C)C)c1	40	Activity (Liver [25]): 95%
